The source made the active and inactive calls. No cut-off for these calls is given here.
system: Mus musculus; test: Neurotoxicity in ip dosed CF1 albino mouse after 0.5 hr by rotarod test; format: toxicity, organism-based; conditions: in vivo
Procedure, shortened: (§1)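 CF-1 mice given 30, 100 or 300 mg/kg ip in 0.5% methylcellulose/water, examined at 0.5 and 4 h. Rotorod test: neurotoxicity is the inability to keep equilibrium on the rod for a given time. Value is the minimum dose giving motor impairment; a dash means none at 300 mg/kg.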

Row | Compound | Activity [mg/kg]
1 | CC1(C)CC(=O)N(Nc2ccc(Cl)cc2)C1=O | 300
2 | CCC1(CC)CC(=O)N(Nc2ccc(Cl)cc2Cl)C1=O | 100
3 | CCC1(C)CC(=O)N(Nc2ccc(Cl)cc2)C1=O (stereo not drawn) | 100
4 | CC1(C)CC(=O)N(Nc2ccc(Br)cc2)C1=O | 300
5 | CCC1(C)CC(=O)N(Nc2ccc(Cl)cc2Cl)C1=O (stereo not drawn) | 30
6 | CCCCC1(C)CC(=O)N(Nc2ccc(Br)cc2)C1=O (stereo not drawn) | 300

system: Rattus norvegicus; test: Anticonvulsant activity in Sprague-Dawley rat assessed as protection against seizure at 30 mg/kg, po after 1 hr by maximal electroshock test; format: functional; conditions: not given
Procedure, shortened: (§2)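 Male Sprague–Dawley rats; compound suspended in 0.5% methylcellulose/water and given orally at a fixed 30 mg/kg, four rats per time point. MES test run at 0.25, 0.5, 1, 2 and 4 h after dosing, with motor impairment checked in parallel. Read-out: number of rats of four protected.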

Row | Compound | Activity
7 | CCC1(C)CC(=O)N(Nc2ccc(Cl)cc2)C1=O (stereo not drawn) | 25%
8 | CC1(C)CC(=O)N(Nc2ccc(Br)cc2)C1=O | 25%
9 | CCC1(C)CC(=O)N(Nc2ccc(Cl)cc2Cl)C1=O (stereo not drawn) | inactive

system: Rattus norvegicus; test: Anticonvulsant activity in Sprague-Dawley rat assessed as protection against seizure at 30 mg/kg, po after 4 hrs by maximal electroshock test; format: functional; conditions: not given; procedure, shortened: as §2

Row | Compound | Activity
10 | CCC1(C)CC(=O)N(Nc2ccc(Cl)cc2)C1=O (stereo not drawn) | 25%
11 | CC1(C)CC(=O)N(Nc2ccc(Br)cc2)C1=O | 50%
12 | CCC1(C)CC(=O)N(Nc2ccc(Cl)cc2Cl)C1=O (stereo not drawn) | inactive

system: Rattus norvegicus; test: Anticonvulsant activity in Sprague-Dawley rat assessed as protection against seizure at 30 mg/kg, po after 0.25 hr by maximal electroshock test; format: functional; conditions: not given; procedure, shortened: as §2

Row | Compound | Activity
13 | CCC1(C)CC(=O)N(Nc2ccc(Cl)cc2)C1=O (stereo not drawn) | inactive
14 | CCC1(C)CC(=O)N(Nc2ccc(Cl)cc2Cl)C1=O (stereo not drawn) | inactive

system: Rattus norvegicus; test: Anticonvulsant activity in Sprague-Dawley rat assessed as protection against seizure at 50 mg/kg, po after 1 hr by subcutaneous pentylenetetrazole test; format: functional, organism-based; parameters: dose 50 mg/kg; conditions: not given
Procedure, shortened: (§3)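 Male Sprague–Dawley rats dosed orally at 50 mg/kg as a 0.5% methylcellulose/water suspension, four animals per time point. Convulsant given subcutaneously at 0.25, 0.5, 1, 2 and 4 h after dosing; rotorod motor impairment assessed in parallel. Read-out: number of rats of four protected.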

Row | Compound | Activity
15 | CCCCC1(C)CC(=O)N(Nc2ccc(Br)cc2)C1=O (stereo not drawn) | inactive

system: Mus musculus; test: Anticonvulsant activity in ip dosed CF1 albino mouse assessed as inhibition of subcutaneous pentylenetetrazole-induced electrical stimulus at 300 mg/kg after 4 hrs; format: functional, organism-based; parameters: dose 300 mg/kg; conditions: not given
Procedure, shortened: (§4)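 Male CF-1 mice injected intraperitoneally at 30, 100 and 300 mg/kg, suspended in 0.5% methylcellulose/water. MES or subcutaneous pentylenetetrazole challenge at 0.5 and 4 h; selected compounds also at 1 or 2 h.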

Row | Compound | Activity
16 | CCC1(CC)CC(=O)N(Nc2ccc(Cl)cc2Cl)C1=O | inactive
17 | CCC1(C)CC(=O)N(Nc2ccc(Cl)cc2)C1=O (stereo not drawn) | inactive
18 | CC1(C)CC(=O)N(Nc2ccc(Br)cc2)C1=O | inactive
19 | CCCCC1(C)CC(=O)N(Nc2ccc(Br)cc2)C1=O (stereo not drawn) | inactive

system: Mus musculus; test: Anticonvulsant activity in ip dosed CF1 albino mouse assessed as inhibition of maximal electroshock-induced electrical stimulus after 4 hrs; format: functional; conditions: not given; procedure, shortened: as §4

Row | Compound | Activity [mg/kg]
20 | CC1(C)CC(=O)N(Nc2ccc(Cl)cc2)C1=O | 300
21 | CCC1(CC)CC(=O)N(Nc2ccc(Cl)cc2Cl)C1=O | 300
22 | CC1(C)CC(=O)N(Nc2ccc(Br)cc2)C1=O | 300
23 | CCC1(C)CC(=O)N(Nc2ccc(Cl)cc2Cl)C1=O (stereo not drawn) | 300

system: Mus musculus; test: Neurotoxicity in ip dosed CF1 albino mouse at 300 mg/kg after 4 hrs by rotarod test; format: toxicity, organism-based; parameters: dose 300 mg/kg, route intraperitoneal; conditions: in vivo; procedure, shortened: as §1

Row | Compound | Activity
24 | CCC1(CC)CC(=O)N(Nc2ccc(Cl)cc2Cl)C1=O | Not Active
25 | CC1(C)CC(=O)N(Nc2ccc(Br)cc2)C1=O | Not Active
26 | CCCCC1(C)CC(=O)N(Nc2ccc(Br)cc2)C1=O (stereo not drawn) | Not Active

system: Rattus norvegicus; test: Anticonvulsant activity in Sprague-Dawley rat assessed as protection against seizure at 50 mg/kg, po after 2 hrs by subcutaneous pentylenetetrazole test; format: functional, organism-based; parameters: dose 50 mg/kg; conditions: not given; procedure, shortened: as §3

Row | Compound | Activity
27 | CCCCC1(C)CC(=O)N(Nc2ccc(Br)cc2)C1=O (stereo not drawn) | inactive

system: Mus musculus; test: Anticonvulsant activity in ip dosed CF1 albino mouse assessed as inhibition of maximal electroshock-induced electrical stimulus at 300 mg/kg after 4 hrs; format: functional, organism-based; parameters: dose 300 mg/kg; conditions: not given; procedure, shortened: as §4

Row | Compound | Activity
28 | CCC1(C)CC(=O)N(Nc2ccc(Cl)cc2)C1=O (stereo not drawn) | inactive
29 | CCCCC1(C)CC(=O)N(Nc2ccc(Br)cc2)C1=O (stereo not drawn) | inactive

system: Mus musculus; test: Neurotoxicity in ip dosed CF1 albino mouse after 4 hrs by rotarod test; format: toxicity, organism-based; conditions: in vivo; procedure, shortened: as §1

Row | Compound | Activity [mg/kg]
30 | CC1(C)CC(=O)N(Nc2ccc(Cl)cc2)C1=O | 300
31 | CCC1(C)CC(=O)N(Nc2ccc(Cl)cc2)C1=O (stereo not drawn) | 300
32 | CCC1(C)CC(=O)N(Nc2ccc(Cl)cc2Cl)C1=O (stereo not drawn) | 300

system: Rattus norvegicus; test: Anticonvulsant activity in Sprague-Dawley rat assessed as protection against seizure at 30 mg/kg, po after 2 hrs by maximal electroshock test; format: functional; conditions: not given; procedure, shortened: as §2

Row | Compound | Activity [%]
33 | CC1(C)CC(=O)N(Nc2ccc(Br)cc2)C1=O | 50
34 | CCC1(C)CC(=O)N(Nc2ccc(Cl)cc2Cl)C1=O (stereo not drawn) | 25

system: not listed separately; test: Lipophilicity, log kw of compound by RP-HPLC; format: physicochemical; conditions: not given
Procedure, shortened: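 RP-HPLC on a C18 end-capped column at room temperature, with UV detection at 214 nm and uracil as the unretained marker. Capacity factor k = (tr − t0)/t0, from the mean of three measurement sets. log k extrapolated to 100% water (log k = log kw − Sφ) to give log kw.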

Row | Compound | log K
35 | CC1(C)CC(=O)N(Nc2ccc(Cl)cc2)C1=O | 2.08
36 | CCC1(CC)CC(=O)N(Nc2ccc(Cl)cc2Cl)C1=O | 2.552
37 | CCC1(C)CC(=O)N(Nc2ccc(Cl)cc2)C1=O (stereo not drawn) | 2.201
38 | CC1(C)CC(=O)N(Nc2ccc(Br)cc2)C1=O | 1.864
39 | CCC1(C)CC(=O)N(Nc2ccc(Cl)cc2Cl)C1=O (stereo not drawn) | 2.334
40 | CCCCC1(C)CC(=O)N(Nc2ccc(Br)cc2)C1=O (stereo not drawn) | 2.539

system: Rattus norvegicus; test: Neurotoxicity in po dosed Sprague-Dawley rat at 50 mg/kg by rotarod test; format: toxicity, organism-based; parameters: dose 50 mg/kg, route oral; conditions: in vivo; procedure, shortened: as §3

Row | Compound | Activity
41 | CCCCC1(C)CC(=O)N(Nc2ccc(Br)cc2)C1=O (stereo not drawn) | Non-toxic

system: Mus musculus; test: Anticonvulsant activity in ip dosed CF1 albino mouse assessed as inhibition of subcutaneous pentylenetetrazole-induced electrical stimulus after 0.5 hr; format: functional; conditions: not given; procedure, shortened: as §4

Row | Compound | Activity [mg/kg]
42 | CC1(C)CC(=O)N(Nc2ccc(Cl)cc2)C1=O | 100
43 | CCC1(CC)CC(=O)N(Nc2ccc(Cl)cc2Cl)C1=O | 100
44 | CCC1(C)CC(=O)N(Nc2ccc(Cl)cc2)C1=O (stereo not drawn) | 300
45 | CCC1(C)CC(=O)N(Nc2ccc(Cl)cc2Cl)C1=O (stereo not drawn) | 100
46 | CCCCC1(C)CC(=O)N(Nc2ccc(Br)cc2)C1=O (stereo not drawn) | 300

system: Rattus norvegicus; test: Anticonvulsant activity in Sprague-Dawley rat assessed as protection against seizure at 50 mg/kg, po after 0.5 hr by subcutaneous pentylenetetrazole test; format: functional; conditions: not given; procedure, shortened: as §3

Row | Compound | Activity [%]
47 | CCCCC1(C)CC(=O)N(Nc2ccc(Br)cc2)C1=O (stereo not drawn) | 25

system: Mus musculus; test: Anticonvulsant activity in ip dosed CF1 albino mouse assessed as inhibition of maximal electroshock-induced electrical stimulus after 0.5 hr; format: functional; conditions: not given; procedure, shortened: as §4

Row | Compound | Activity [mg/kg]
48 | CC1(C)CC(=O)N(Nc2ccc(Cl)cc2)C1=O | 100
49 | CCC1(CC)CC(=O)N(Nc2ccc(Cl)cc2Cl)C1=O | 300
50 | CCC1(C)CC(=O)N(Nc2ccc(Cl)cc2)C1=O (stereo not drawn) | 100
51 | CC1(C)CC(=O)N(Nc2ccc(Br)cc2)C1=O | 300
52 | CCC1(C)CC(=O)N(Nc2ccc(Cl)cc2Cl)C1=O (stereo not drawn) | 300

system: Rattus norvegicus; test: Anticonvulsant activity in Sprague-Dawley rat assessed as protection against seizure at 50 mg/kg, po after 4 hrs by subcutaneous pentylenetetrazole test; format: functional; conditions: not given; procedure, shortened: as §3

Row | Compound | Activity
53 | CCCCC1(C)CC(=O)N(Nc2ccc(Br)cc2)C1=O (stereo not drawn) | inactive

system: Mus musculus; test: Anticonvulsant activity in ip dosed CF1 albino mouse assessed as inhibition of subcutaneous pentylenetetrazole-induced electrical stimulus after 4 hrs; format: functional; conditions: not given; procedure, shortened: as §4

Row | Compound | Activity [mg/kg]
54 | CC1(C)CC(=O)N(Nc2ccc(Cl)cc2)C1=O | 300
55 | CCC1(C)CC(=O)N(Nc2ccc(Cl)cc2Cl)C1=O (stereo not drawn) | 300

system: Rattus norvegicus; test: Anticonvulsant activity in Sprague-Dawley rat assessed as protection against seizure rat at 50 mg/kg, po after 0.25 hr by subcutaneous pentylenetetrazole test; format: functional; conditions: not given; procedure, shortened: as §3

Row | Compound | Activity
56 | CCCCC1(C)CC(=O)N(Nc2ccc(Br)cc2)C1=O (stereo not drawn) | inactive

system: Rattus norvegicus; test: Anticonvulsant activity in Sprague-Dawley rat assessed as protection against seizure at 30 mg/kg, po after 0.5 hr by maximal electroshock test; format: functional; conditions: not given; procedure, shortened: as §2

Row | Compound | Activity [%]
57 | CC1(C)CC(=O)N(Nc2ccc(Br)cc2)C1=O | 25
58 | CCC1(C)CC(=O)N(Nc2ccc(Cl)cc2Cl)C1=O (stereo not drawn) | 25

system: Mus musculus; test: Anticonvulsant activity in ip dosed CF1 albino mouse assessed as inhibition of maximal electroshock-induced electrical stimulus after 1 hr; format: functional; conditions: not given; procedure, shortened: as §4

Row | Compound | Activity [mg/kg]
59 | CCC1(CC)CC(=O)N(Nc2ccc(Cl)cc2Cl)C1=O | 100
60 | CC1(C)CC(=O)N(Nc2ccc(Br)cc2)C1=O | 100
61 | CCC1(C)CC(=O)N(Nc2ccc(Cl)cc2Cl)C1=O (stereo not drawn) | 100

system: Mus musculus; test: Anticonvulsant activity in ip dosed CF1 albino mouse assessed as inhibition of subcutaneous pentylenetetrazole-induced electrical stimulus at 300 mg/kg after 0.5 hr; format: functional, organism-based; parameters: dose 300 mg/kg; conditions: not given; procedure, shortened: as §4

Row | Compound | Activity
62 | CC1(C)CC(=O)N(Nc2ccc(Br)cc2)C1=O | inactive

system: Mus musculus; test: Anticonvulsant activity in ip dosed CF1 albino mouse assessed as inhibition of maximal electroshock-induced electrical stimulus at 300 mg/kg after 0.5 hr; format: functional, organism-based; parameters: dose 300 mg/kg; conditions: not given; procedure, shortened: as §4

Row | Compound | Activity
63 | CCCCC1(C)CC(=O)N(Nc2ccc(Br)cc2)C1=O (stereo not drawn) | inactive

From ChEMBL document CHEMBL1157190, “Design, synthesis, and anticonvulsant activity of N-phenylamino derivatives of 3,3-dialkyl-pyrrolidine-2,5-diones and hexahydro-isoindole-1,3-diones” (Bioorg Med Chem, 2008)
